Results reported in ChEMBL document CHEMBL1150387, “Development and experimental validation of a docking strategy for the generation of kinase-targeted libraries” (J Med Chem, 2008).

Columns and labels:
[1] = target: Vascular endothelial growth factor receptor 2 (Homo sapiens) (UniProt P35968); test: Inhibition of KDR at 10 uM by HTRF assay relative to control
Outline: (§1)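 HTRF kinase assay, one panel of kinases. Inhibitor stock 50 µM in 100% DMSO; tested at 10 µM. ATP and substrate at final levels near Km. Final buffer: 50 mM Hepes/NaOH pH 7.4, 40 µM Na3VO4, 0.005% Tween-20, 1 mM DTT, MnCl2 or MgCl2 at kinase-dependent levels. Started by adding ATP/substrate. Reaction run at room temperature, time varied by kinase. Detection mix in 50 mM Hepes pH 7.4, 0.1% BSA, 150 mM KF, incubated ≥1 h at room temperature. Activity expressed as % of uninhibited control; n=2.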

[2] = Inhibition of IRK at 10 uM by HTRF assay relative to control; outline: as §1
[3] = target: Mitogen-activated protein kinase 8 (Homo sapiens) (UniProt P45983); test: Inhibition of JNK1 at 10 uM by HTRF assay relative to control; outline: as §1
[4] = target: T1, Serine/threonine-protein kinase Chk1 (Homo sapiens) (UniProt O14757); test: Inhibition of CHK1 at 10 uM by HTRF assay relative to control; outline: as §1
T1 sequence (whole entry): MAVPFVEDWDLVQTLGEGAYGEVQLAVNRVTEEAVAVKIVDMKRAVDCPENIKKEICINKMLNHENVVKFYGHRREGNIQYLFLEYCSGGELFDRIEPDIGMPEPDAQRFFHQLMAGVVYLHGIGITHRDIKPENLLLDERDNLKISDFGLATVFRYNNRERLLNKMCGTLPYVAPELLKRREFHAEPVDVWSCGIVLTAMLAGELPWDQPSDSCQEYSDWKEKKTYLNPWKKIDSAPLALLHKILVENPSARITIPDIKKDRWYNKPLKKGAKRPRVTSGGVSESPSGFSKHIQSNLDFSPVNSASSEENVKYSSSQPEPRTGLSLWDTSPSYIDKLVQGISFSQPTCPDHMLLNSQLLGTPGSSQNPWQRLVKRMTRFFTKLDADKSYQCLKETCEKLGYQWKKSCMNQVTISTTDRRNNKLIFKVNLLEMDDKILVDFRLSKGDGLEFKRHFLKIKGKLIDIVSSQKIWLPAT

[5] = target: Proto-oncogene tyrosine-protein kinase Src (Homo sapiens) (UniProt P12931); test: Inhibition of Src at 10 uM by HTRF assay relative to control; outline: as §1
Chain of Proto-oncogene tyrosine-protein kinase Src (Homo sapiens) (P12931 2-536 limits assumed): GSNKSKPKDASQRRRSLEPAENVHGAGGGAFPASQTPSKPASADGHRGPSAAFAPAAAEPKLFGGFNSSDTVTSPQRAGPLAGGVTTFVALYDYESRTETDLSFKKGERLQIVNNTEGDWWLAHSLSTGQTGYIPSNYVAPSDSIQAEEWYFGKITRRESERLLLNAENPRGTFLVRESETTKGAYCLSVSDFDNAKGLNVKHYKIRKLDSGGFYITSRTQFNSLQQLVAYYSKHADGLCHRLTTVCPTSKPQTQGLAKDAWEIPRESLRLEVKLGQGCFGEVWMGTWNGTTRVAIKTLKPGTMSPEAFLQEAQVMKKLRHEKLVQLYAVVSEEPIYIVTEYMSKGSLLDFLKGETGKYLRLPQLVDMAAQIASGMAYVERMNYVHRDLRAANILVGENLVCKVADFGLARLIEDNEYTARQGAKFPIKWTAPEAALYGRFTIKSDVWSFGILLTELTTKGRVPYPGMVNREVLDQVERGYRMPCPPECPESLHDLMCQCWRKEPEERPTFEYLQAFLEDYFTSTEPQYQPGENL

[6] = target: Rho-associated protein kinase 2 (Homo sapiens) (UniProt O75116); test: Inhibition of ROCK2 at 10 uM by HTRF assay relative to control; outline: as §1
Chain of Rho-associated protein kinase 2 (Homo sapiens) (O75116 whole entry, looked up): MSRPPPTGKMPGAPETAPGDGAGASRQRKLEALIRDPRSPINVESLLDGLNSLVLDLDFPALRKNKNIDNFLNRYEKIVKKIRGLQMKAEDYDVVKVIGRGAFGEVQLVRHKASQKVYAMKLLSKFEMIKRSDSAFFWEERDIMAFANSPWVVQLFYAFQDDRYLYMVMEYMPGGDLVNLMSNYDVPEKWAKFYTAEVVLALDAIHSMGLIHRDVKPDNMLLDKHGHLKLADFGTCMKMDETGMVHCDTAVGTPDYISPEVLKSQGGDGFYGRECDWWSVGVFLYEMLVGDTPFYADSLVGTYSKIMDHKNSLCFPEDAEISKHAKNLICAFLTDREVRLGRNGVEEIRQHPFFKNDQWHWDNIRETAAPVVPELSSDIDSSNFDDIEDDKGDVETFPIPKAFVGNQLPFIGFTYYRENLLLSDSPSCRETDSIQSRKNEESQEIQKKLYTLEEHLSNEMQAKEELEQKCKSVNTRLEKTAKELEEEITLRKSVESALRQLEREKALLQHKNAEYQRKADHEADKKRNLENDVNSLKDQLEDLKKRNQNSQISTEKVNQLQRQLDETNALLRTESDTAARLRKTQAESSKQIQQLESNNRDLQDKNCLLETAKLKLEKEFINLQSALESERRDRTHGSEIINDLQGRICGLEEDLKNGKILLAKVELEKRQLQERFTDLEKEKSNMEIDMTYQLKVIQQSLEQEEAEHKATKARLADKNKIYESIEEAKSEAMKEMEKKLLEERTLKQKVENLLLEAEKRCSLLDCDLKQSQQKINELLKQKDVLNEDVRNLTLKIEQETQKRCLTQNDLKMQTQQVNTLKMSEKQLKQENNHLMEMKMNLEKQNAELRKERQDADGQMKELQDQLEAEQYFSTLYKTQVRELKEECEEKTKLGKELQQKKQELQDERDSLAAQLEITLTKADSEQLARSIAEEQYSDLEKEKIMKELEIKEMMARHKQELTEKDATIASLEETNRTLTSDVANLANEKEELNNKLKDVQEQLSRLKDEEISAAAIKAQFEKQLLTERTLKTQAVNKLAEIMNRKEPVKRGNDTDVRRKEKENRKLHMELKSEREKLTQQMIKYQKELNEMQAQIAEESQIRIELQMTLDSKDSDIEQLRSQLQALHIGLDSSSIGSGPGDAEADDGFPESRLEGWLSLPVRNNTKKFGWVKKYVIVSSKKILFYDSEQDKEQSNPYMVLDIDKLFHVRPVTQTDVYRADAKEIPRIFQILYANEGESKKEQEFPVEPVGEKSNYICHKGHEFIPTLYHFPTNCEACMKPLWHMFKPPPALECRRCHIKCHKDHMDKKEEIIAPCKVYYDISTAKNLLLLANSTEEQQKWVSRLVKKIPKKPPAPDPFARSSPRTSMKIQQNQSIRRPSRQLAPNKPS

[7] = target: Epidermal growth factor receptor (Homo sapiens) (UniProt P00533); test: Inhibition of EGFR at 10 uM by HTRF assay relative to control; outline: as §1
Chain of Epidermal growth factor receptor (Homo sapiens) (P00533 whole entry): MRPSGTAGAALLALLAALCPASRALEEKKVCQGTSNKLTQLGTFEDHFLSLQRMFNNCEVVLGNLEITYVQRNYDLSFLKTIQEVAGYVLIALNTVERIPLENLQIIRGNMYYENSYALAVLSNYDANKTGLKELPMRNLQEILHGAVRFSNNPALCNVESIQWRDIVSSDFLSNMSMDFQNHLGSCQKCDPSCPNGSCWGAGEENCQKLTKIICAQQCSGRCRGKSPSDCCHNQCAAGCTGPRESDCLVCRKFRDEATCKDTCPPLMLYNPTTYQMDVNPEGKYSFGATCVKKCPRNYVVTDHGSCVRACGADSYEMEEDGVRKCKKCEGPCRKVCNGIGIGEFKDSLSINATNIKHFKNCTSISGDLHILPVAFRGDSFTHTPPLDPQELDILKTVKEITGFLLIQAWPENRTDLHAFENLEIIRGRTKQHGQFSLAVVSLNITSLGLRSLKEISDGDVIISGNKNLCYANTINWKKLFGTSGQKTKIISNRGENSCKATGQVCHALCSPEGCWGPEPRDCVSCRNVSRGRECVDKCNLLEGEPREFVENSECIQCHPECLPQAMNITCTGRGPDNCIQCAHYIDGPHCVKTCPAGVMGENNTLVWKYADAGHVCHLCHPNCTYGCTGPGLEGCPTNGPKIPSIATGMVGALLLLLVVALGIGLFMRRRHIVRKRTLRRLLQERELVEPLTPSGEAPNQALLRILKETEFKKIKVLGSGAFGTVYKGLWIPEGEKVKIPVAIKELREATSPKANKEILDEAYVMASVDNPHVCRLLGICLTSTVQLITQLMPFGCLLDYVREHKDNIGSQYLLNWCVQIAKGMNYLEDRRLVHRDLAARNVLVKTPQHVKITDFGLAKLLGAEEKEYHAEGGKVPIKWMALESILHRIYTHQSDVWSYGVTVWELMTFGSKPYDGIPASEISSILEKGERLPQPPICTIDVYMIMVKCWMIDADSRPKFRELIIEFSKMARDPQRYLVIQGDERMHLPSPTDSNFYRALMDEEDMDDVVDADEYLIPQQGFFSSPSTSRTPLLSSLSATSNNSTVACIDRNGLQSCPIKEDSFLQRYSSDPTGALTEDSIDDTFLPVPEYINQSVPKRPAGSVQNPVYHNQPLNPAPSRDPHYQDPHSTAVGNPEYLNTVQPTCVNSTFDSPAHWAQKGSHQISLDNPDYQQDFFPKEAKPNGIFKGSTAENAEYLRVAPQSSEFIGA

[8] = target: Ribosomal protein S6 kinase alpha-3 (Homo sapiens) (UniProt P51812); test: Inhibition of RSK2 at 10 uM by HTRF assay relative to control; outline: as §1
[9] = target: Calcium/calmodulin-dependent protein kinase type II subunit alpha (Homo sapiens) (UniProt Q9UQM7); test: Inhibition of CaMK2alpha at 10 uM by HTRF assay relative to control; outline: as §1
[10] = target: RAC-alpha serine/threonine-protein kinase (Homo sapiens) (UniProt P31749); test: Inhibition of AKT1/PKBalpha at 10 uM by HTRF assay relative to control; outline: as §1
Chain of RAC-alpha serine/threonine-protein kinase (Homo sapiens) (P31749 whole entry): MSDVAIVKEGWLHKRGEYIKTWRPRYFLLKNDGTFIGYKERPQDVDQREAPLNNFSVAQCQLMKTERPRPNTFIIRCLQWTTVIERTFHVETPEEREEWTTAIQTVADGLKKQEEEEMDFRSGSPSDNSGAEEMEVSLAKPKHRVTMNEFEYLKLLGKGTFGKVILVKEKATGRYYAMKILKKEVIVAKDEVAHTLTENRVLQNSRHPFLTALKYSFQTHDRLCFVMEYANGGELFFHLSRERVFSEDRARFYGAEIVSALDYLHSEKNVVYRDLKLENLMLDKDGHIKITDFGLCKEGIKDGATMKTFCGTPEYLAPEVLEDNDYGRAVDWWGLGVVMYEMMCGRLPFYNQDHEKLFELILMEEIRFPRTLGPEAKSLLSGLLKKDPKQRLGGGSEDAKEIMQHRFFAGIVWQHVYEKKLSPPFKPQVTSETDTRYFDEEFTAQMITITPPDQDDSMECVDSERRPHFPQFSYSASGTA

[11] = target: T2, Inhibitor of nuclear factor kappa-B kinase subunit beta (Homo sapiens) (UniProt O14920); test: Inhibition of IKK-beta at 10 uM by HTRF assay relative to control; outline: as §1
T2 sequence (whole entry): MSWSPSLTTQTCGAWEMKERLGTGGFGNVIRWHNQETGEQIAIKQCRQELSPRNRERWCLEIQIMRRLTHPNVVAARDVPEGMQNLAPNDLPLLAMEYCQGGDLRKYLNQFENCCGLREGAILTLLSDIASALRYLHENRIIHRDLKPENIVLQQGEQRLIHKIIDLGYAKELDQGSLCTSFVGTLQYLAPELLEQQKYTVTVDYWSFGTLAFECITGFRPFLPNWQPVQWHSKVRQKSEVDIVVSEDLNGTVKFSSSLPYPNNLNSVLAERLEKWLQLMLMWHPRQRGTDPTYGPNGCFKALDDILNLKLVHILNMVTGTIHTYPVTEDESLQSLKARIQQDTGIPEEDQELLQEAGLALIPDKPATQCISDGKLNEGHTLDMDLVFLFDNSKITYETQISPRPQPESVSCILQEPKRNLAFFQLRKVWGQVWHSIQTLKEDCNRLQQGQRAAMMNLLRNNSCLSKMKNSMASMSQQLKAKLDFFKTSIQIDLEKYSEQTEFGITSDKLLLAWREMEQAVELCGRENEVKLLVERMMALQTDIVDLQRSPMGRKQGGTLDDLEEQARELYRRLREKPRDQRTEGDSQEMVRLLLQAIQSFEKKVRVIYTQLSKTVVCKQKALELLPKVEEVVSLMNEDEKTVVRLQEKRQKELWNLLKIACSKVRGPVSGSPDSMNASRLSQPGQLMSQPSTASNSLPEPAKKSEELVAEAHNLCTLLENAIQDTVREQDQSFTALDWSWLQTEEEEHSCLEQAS

[12] = target: Receptor-type tyrosine-protein kinase FLT3 (Homo sapiens) (UniProt P36888); test: Inhibition of FLT3 at 10 uM by HTRF assay relative to control; outline: as §1
Chain of Receptor-type tyrosine-protein kinase FLT3 (Homo sapiens) (P36888 whole entry): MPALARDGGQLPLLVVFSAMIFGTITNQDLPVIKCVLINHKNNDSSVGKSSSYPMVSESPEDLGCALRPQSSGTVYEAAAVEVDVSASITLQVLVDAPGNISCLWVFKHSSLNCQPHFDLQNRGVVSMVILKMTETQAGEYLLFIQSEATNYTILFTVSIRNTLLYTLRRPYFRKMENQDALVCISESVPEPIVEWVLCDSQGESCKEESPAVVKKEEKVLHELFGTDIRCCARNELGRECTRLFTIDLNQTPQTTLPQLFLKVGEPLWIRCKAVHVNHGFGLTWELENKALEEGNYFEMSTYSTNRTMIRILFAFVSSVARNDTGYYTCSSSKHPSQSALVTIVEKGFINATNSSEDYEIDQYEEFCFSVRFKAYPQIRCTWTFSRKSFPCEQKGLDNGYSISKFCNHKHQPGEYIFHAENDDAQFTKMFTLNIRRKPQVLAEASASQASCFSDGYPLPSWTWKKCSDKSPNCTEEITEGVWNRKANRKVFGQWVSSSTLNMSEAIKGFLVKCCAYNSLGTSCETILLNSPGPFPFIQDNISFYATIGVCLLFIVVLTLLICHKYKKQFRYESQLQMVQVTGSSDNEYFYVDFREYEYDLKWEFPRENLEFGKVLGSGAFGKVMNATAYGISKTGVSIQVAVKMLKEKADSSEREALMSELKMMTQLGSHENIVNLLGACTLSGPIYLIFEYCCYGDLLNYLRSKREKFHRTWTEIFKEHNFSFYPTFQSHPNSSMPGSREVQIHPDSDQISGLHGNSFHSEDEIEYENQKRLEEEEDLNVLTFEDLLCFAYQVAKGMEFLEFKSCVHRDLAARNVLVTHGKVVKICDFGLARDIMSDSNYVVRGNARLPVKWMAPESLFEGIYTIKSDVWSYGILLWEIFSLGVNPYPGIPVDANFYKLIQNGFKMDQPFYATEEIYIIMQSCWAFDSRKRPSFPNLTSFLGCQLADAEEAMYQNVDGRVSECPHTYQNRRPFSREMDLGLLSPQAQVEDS

[13] = target: Protein kinase C alpha type (Homo sapiens) (UniProt P17252); test: Inhibition of PKCalpha at 10 uM by HTRF assay relative to control; outline: as §1
[14] = target: Protein-tyrosine kinase 6 (Homo sapiens) (UniProt Q13882); test: Inhibition of Brk at 10 uM by HTRF assay relative to control; outline: as §1
[15] = target: Tyrosine-protein kinase Lck (Homo sapiens) (UniProt P06239); test: Inhibition of Lck at 10 uM by HTRF assay relative to control; outline: as §1
[16] = target: Fibroblast growth factor receptor 1 (Homo sapiens) (UniProt P11362); test: Inhibition of FGFR1 at 10 uM by HTRF assay relative to control; outline: as §1
[17] = target: Insulin-like growth factor 1 receptor (Homo sapiens) (UniProt P08069); test: Inhibition of IGF1R at 10 uM by HTRF assay relative to control; outline: as §1
[18] = target: Cyclin-dependent kinase 1 (Homo sapiens) (UniProt P06493); test: Inhibition of CDK1 at 10 uM by HTRF assay relative to control; outline: as §1
Chain of Cyclin-dependent kinase 1 (Homo sapiens) (P06493 whole entry, looked up): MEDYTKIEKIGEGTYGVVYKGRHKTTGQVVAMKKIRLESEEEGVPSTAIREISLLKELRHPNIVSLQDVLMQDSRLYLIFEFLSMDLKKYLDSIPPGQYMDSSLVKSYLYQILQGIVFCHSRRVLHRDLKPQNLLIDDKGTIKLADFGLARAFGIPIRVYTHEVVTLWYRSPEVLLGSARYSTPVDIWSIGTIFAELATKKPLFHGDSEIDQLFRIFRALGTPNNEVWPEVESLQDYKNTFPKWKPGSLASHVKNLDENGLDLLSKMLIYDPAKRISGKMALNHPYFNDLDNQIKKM

[19] = target: Tyrosine-protein kinase Fes/Fps (Homo sapiens) (UniProt P07332); test: Inhibition of FES at 10 uM by HTRF assay relative to control; outline: as §1

SMILES	inhibition [1] [%]	inhibition [2] [%]	inhibition [3] [%]	inhibition [4] [%]	inhibition [5] [%]	inhibition [6] [%]	inhibition [7] [%]	inhibition [8] [%]	inhibition [9] [%]	inhibition [10] [%]	inhibition [11] [%]	inhibition [12] [%]	inhibition [13] [%]	inhibition [14] [%]	inhibition [15] [%]	inhibition [16] [%]	inhibition [17] [%]	inhibition [18] [%]	inhibition [19] [%]
O=C(NCc1cccnc1)c1cccc(-c2ccc(Nc3ccc4ncsc4c3)nn2)c1	62	73	55	6	11	93	27	62	0	5	52	98	0	48	42	49	32	0	18
Cc1cccc(N(C)c2cc(Nc3cccc(C(=O)N(CC(C)C)CC(C)C)c3)ncn2)c1	5	0	0	0	2	0	84	0	0	0	0	0	0	7	0	0	0	0	7
O=C(NC[C@@H]1CCCO1)c1cccc(Nc2nccc(Nc3ccc4ncsc4c3)n2)c1	95	83	94	2	97	19	43	9	0	0	45	99	1	81	84	95	83	11	90
CN(CCc1ccccn1)C(=O)c1cccc(Nc2nccc(Nc3ccc4ncsc4c3)n2)c1	95	34	70	0	69	7	23	35	0	0	36	98	5	78	37	80	50	0	51
O=C(NCc1ccncc1)c1cccc(Nc2cc(Nc3cccc(Br)c3)ncn2)c1	22	0	28	4	30	13	100	5	0	0	4	35	2	10	32	0	5	1	17
Nc1nc(Nc2ccc3ncsc3c2)cc(N2CCC[C@H]2C(=O)NCCc2cccc(I)c2)n1	17	0	0	3	0	1	0	0	0	0	4	11	0	0	0	13	0	0	8
Cc1cccc(N(C)c2cc(Nc3cccc(C(=O)NCc4ccc(N(C)C)cc4)c3)ncn2)c1	0	0	0	1	4	0	97	0	0	0	3	21	0	3	0	3	0	0	4

The next lines start with the values.

inhibition [1] [%]	inhibition [2] [%]	inhibition [3] [%]	inhibition [4] [%]	inhibition [5] [%]	inhibition [6] [%]	inhibition [7] [%]	inhibition [8] [%]	inhibition [9] [%]	inhibition [10] [%]	inhibition [11] [%]	inhibition [12] [%]	inhibition [13] [%]	inhibition [14] [%]	inhibition [15] [%]	inhibition [16] [%]	inhibition [17] [%]	inhibition [18] [%]	inhibition [19] [%]	SMILES
6	0	0	2	9	1	0	0	0	2	1	0	0	0	0	2	0	0	5	O=C(NC1Cc2ccccc2C1)c1cccc(Nc2ccnc(N3CCN(c4ccccc4)CC3)n2)c1
0	0	2	8	4	0	0	0	0	0	7	0	0	0	0	5	0	0	3	Cc1ccc(CN2CCN(c3nccc(C(C#N)c4ccccn4)n3)CC2)cc1 (stereo unspecified)
3	0	9	0	8	1	0	0	0	5	1	0	3	7	0	5	0	0	4	Cc1cccc(CN2CCN(c3cc(N(C)c4cccc(C)c4)ncn3)CC2)c1
5	0	0	6	0	0	0	0	0	0	5	0	0	4	0	4	0	0	20	CN(C)CC(C)(C)CNC(=O)[C@@H]1CCCN1c1nccc(Nc2ccccc2)n1
5	0	10	3	1	0	0	0	0	2	6	0	5	7	0	0	1	0	4	COc1cccc(Nc2cc(N3CCC[C@H]3C(=O)NCCN3CCCCC3)nc(N)n2)c1
0	0	0	3	0	0	0	0	0	0	3	0	0	22	0	0	0	0	0	Cc1cc(C(=O)N2CCN(c3ncnc4c3CN(Cc3ccccc3)CC4)CC2)c(C)n1C
0	0	0	3	0	0	82	0	0	0	0	0	1	13	0	0	0	0	2	Cc1cccc(Nc2nccc3c2CN(C(=O)c2cc(C)n(C)c2C)CC3)c1
